Our source for the Inhibitory effect and Concentration values is ChEMBL document CHEMBL1147630, “New PDMP analogues inhibit process outgrowth in an insect cell line” (Bioorg Med Chem Lett, 2004).

Structures are written as SMILES. The source made the active and inactive calls. The rule behind the calls is not given here.

Assay [1] has as its system MRRL-CH1. In words: Inhibitory effect on outgrowth of MRRL-CH1 cell line at 0.5 uM concentration; Reversible. The settings on record: Manduca sexta. It is filed as functional, cell-based. Put shortly: (§1)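 Embryonic Manduca sexta MRRL-CH1 cells, grown attached in DL medium in room air. Analogue in DMSO was added to well cultures 2–4 days after seeding, for 48 h. Drug was then diluted 16-fold by two medium exchanges, and cells were followed for 6 more days. Neurite outgrowth and reversibility were judged from photographs taken at 0, 24 and 48 h of exposure and at 24, 48 and 144 h after removal. Duplicates, with DMSO vehicle control.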

Assay [2] relates to MRRL-CH1. In words: Inhibitory effect on outgrowth of MRRL-CH1 cell line at 1 uM concentration; Irreversible. The assay is classed as functional, cell-based. The settings on record: Manduca sexta. Put shortly: as §1
Assay [3] concerns MRRL-CH1. In words: Inhibitory effect on outgrowth of MRRL-CH1 cell line at 5 uM concentration; Irreversible. It is filed as functional, cell-based. As to conditions: Manduca sexta. Put shortly: as §1
Assay [4] relates to MRRL-CH1. In words: Inhibitory effect on outgrowth of MRRL-CH1 cell line at 1 uM concentration; No Effect. It is filed as functional, cell-based. As to conditions: Manduca sexta. The gist of the method: as §1
In assay [5] the test system is MRRL-CH1. Description: Inhibitory effect on outgrowth of MRRL-CH1 cell line at 5 uM concentration; No Effect. It is filed as functional, cell-based. The settings on record: Manduca sexta. The gist of the method:
as §1

Assay [6] relates to MRRL-CH1. In words: Inhibitory effect on outgrowth of MRRL-CH1 cell line at 0.5 uM concentration; No Effect. The assay is classed as functional, cell-based. The settings on record: Manduca sexta. The gist of the method: as §1
The species named for a further assay is Rattus norvegicus. Description: Concentration required to reduce the length of total axon plexus in rat embryonic hippocampal neurons. The assay is classed as functional.
The subject of a further assay is SH-SY5Y. Description: Concentration required to inhibit neurite outgrowth in SH-SY5Y cell line. The assay is classed as functional, cell-based.

With `CCCCCCCCCC(=O)N[C@H](CN1CCOCC1)[C@H](O)c1ccc2c(c1)OCO2`, the Inhibitory effect entry in the assay on MRRL-CH1 [1] is given as “Reversible”; in the assay with MRRL-CH1 [2], “Irreversible”; in the assay with MRRL-CH1 [3], “Irreversible”.

In the case of `CCCCCCCCCC(=O)N[C@H](CN1CCOCC1)[C@H](O)c1ccccc1`, the Inhibitory effect result in the assay with MRRL-CH1 [4], in the assay with MRRL-CH1 [5] and in the assay on MRRL-CH1 [6] was “inactive” throughout. Also, the Concentration in the assay listed under Rattus norvegicus stood at 50 µM; in the assay with SH-SY5Y, 20 µM.

In the case of `CCCCCCCCCC(=O)N[C@H](CN1CCOCC1)[C@H](O)c1ccc(OC(C)(C)C)cc1`, the Inhibitory effect entry is “Reversible” in the assay on MRRL-CH1 [1], “Irreversible” with MRRL-CH1 [2] and “Irreversible” with MRRL-CH1 [3].

Take `CCCCCCCCCC(=O)N[C@H](CN1CCOCC1)[C@H](O)c1ccc(OC)cc1`: the Inhibitory effect result in the assay on MRRL-CH1 [1] is “Reversible”; with MRRL-CH1 [2] it was “Irreversible”; with MRRL-CH1 [3] it was “Irreversible”.
